Source: ChEMBL document CHEMBL1649338, “Synthesis of lakshminine and antiproliferative testing of related oxoisoaporphines” (J Nat Prod, 2010)
Active and inactive are the calls of the source. No cut-off for these calls is given here.

How the values were obtained:
[1] = (§1) Antiproliferative activity against human HTB-58 cells by MTT assay; assay type: functional, cell-based
In short: (§2)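 Cells were grown in medium with 10% heat-inactivated FBS, penicillin G and streptomycin, and were plated in 96-well plates. One day after seeding, they were exposed for 72 h to 0–100 µM compound (DMSO stock diluted in complete medium, final DMSO 1%). Viability was read by MTT reduction. IC50 values came from fitting the dose-response curves to a sigmoidal model.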

SK-MES-1 = assay: Antiproliferative activity against human SKMES1 cells by MTT assay; assay type: functional, cell-based; in short: as §2
AGS = assay: Antiproliferative activity against human AGS cells by MTT assay; assay type: functional, cell-based; in short: as §2
J82 = assay: Antiproliferative activity against human J82 cells by MTT assay; assay type: functional, cell-based; in short: as §2
[2] = Antiproliferative activity against human CRL1739 cells by MTT assay; assay type: functional, cell-based; in short: as §2
[3] = (§3) Antiproliferative activity against human HTB-1 cells by MTT assay; assay type: functional, cell-based; in short: as §2
HTB-58 = assay: as §1; assay type: functional, cell-based; in short: as §2
[4] = Antiproliferative activity against human CCL171 cells by MTT assay; assay type: cell-based; in short: as §2
MRC5 = assay: Antiproliferative activity against human MRC5 cells by MTT assay; assay type: cell-based; in short: as §2
HTB-1 = assay: as §3; assay type: functional, cell-based; in short: as §2

Row | IC50 (SK-MES-1) [nM] | IC50 (AGS) [nM] | Compound | IC50 [1] [nM] | IC50 (J82) [nM] | IC50 [2] [nM] | IC50 [3] [nM] | Activity (HTB-58) | Activity (SK-MES-1) | Activity [4] | Activity (MRC5) | Activity (J82) | Activity (HTB-1)
1 | > 2090 | > 2090 | COc1cc2ccnc3c2c(c1[N+](=O)[O-])C(=O)c1ccccc1-3 | > 2090 | > 2090 | > 2090 | > 2090 | – | – | – | – | – | –
2 | > 3000 | > 3000 | COc1ccc2c(c1)C(=O)c1c(N)c(OC)c(OC)c3ccnc-2c13 [DAURIOXOISOPORPHINE B] | > 3000 | > 3000 | > 3000 | > 3000 | – | – | – | – | – | –
3 | > 2090 | > 2090 | COc1cc2c3c(c1[N+](=O)[O-])CCN=C3c1ccccc1C2=O | > 2090 | > 2090 | > 2090 | > 2090 | – | – | – | – | – | –
4 | > 2090 | > 2090 | COc1cc2ccnc3c2c(c1N)C(=O)c1ccccc1-3 [LAKSHMININE] | > 2090 | > 2090 | > 2090 | > 2090 | – | – | – | – | – | –
5 | > 2090 | > 2090 | COc1cc2c3c(c1[N+](=O)[O-])C(=O)c1ccccc1C3=NCC2 | > 2090 | > 2090 | > 2090 | > 2090 | – | – | – | – | – | –
6 | > 3000 | > 3000 | COc1ccc2c(c1)C(=O)c1c(NCCc3ccc(O)cc3)c(OC)cc3ccnc-2c13 [DAURIOXOISOPORPHINE A] | > 3000 | > 3000 | > 3000 | > 3000 | – | – | – | – | – | –
7 | > 2090 | > 2090 | CNc1c(OC)cc2ccnc3c2c1C(=O)c1cc(OC)ccc1-3 [DAURIOXOISOAPORPHINE C] | > 2090 | > 2090 | > 2090 | > 2090 | – | – | – | – | – | –
8 | – | 4500 | COc1cc2c3c(nccc3c1[N+](=O)[O-])-c1ccccc1C2=O | – | – | 4500 | – | inactive | inactive | Non-toxic | Non-toxic | inactive | inactive
9 | > 2090 | > 2090 | COc1cc2c3c(nccc3c1)-c1ccccc1C2=O | > 2090 | > 2090 | > 2090 | > 2090 | – | – | – | – | – | –
10 | > 2090 | > 2090 | COc1cc2c3c(c1)C(=O)c1ccccc1C3=NCC2 | > 2090 | > 2090 | > 2090 | > 2090 | – | – | – | – | – | –
11 | > 2090 | > 2090 | COc1cc2c3c(nccc3c1N)-c1ccccc1C2=O | > 2090 | > 2090 | > 2090 | > 2090 | – | – | – | – | – | –
12 | > 2090 | > 2090 | COc1ccc2c(c1)C(=O)c1c(NCCc3ccc(O)cc3)c(OC)c(OC)c3ccnc-2c13 [TYRAMINOPORPINE] | > 2090 | > 2090 | > 2090 | > 2090 | – | – | – | – | – | –
